# Data as given in ChEMBL document CHEMBL1777667, “Synthesis and antibacterial activity of some binaphthyl-supported macrocycles containing a cationic amino acid” (2011).
# System: Staphylococcus aureus
# Experiment: Antibacterial activity against Staphylococcus aureus ATCC 6538P by two fold dilution method
# Format: functional
# Conditions: not given
# Outline: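 Compounds dissolved in 10% methanol/water as stock, diluted in water, then serially twofold-diluted in LB across eight wells in triplicate. Overnight (14 h) LB culture grown at 37 °C, diluted 1 in 1,000 and added to wells. Media-only, no-compound and vancomycin controls were run. Operator was blinded. MIC read by eye as the concentration next to the first well of obvious growth.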
row,Structure (SMILES),MIC [µg/mL]
1,COC(=O)[C@@H]1CC=CCc2cc3ccccc3c(c2OC)-c2c(OC)c(cc3ccccc23)CC(NC(C)=O)C(=O)N[C@H](CCCCN)C(=O)N1.Cl (mixture of isomers; 1),16
2,COC(=O)[C@@H]1CC=CCc2cc3ccccc3c(c2OC)-c2c(OC)c(cc3ccccc23)CC(NC(C)=O)C(=O)N[C@H](CCCCN)C(=O)N1.Cl (mixture of isomers; 21),62
3,COC(=O)[C@@H]1C/C=C/Cc2cc3ccccc3c(c2OC)-c2c(OC)c(cc3ccccc23)CC(NC(C)=O)C(=O)N[C@H](CCCNC(=N)N)C(=O)N1.Cl (mixture of isomers; 24),62
4,COC(=O)[C@@H]1CC=CCc2cc3ccccc3c(c2OC)-c2c(OC)c(cc3ccccc23)CC(NC(C)=O)C(=O)N[C@H](CCCCN)C(=O)N1.Cl (mixture of isomers; 25),31
5,COC(=O)[C@@H]1CC=CCc2cc3ccccc3c(c2OC)-c2c(OC)c(cc3ccccc23)CC(NC(C)=O)C(=O)N[C@H](CCCCN)C(=O)N1.Cl (mixture of isomers; 26),8

# Same assay, conditions: Staphylococcus aureus, ATCC 6538P; read-out: MIC
row,Structure (SMILES),MIC [µg/mL]
1,C=CCc1cc2ccccc2c(-c2c(OC)c(CC(NC(C)=O)C(=O)N[C@H](CCCNC(=N)N)C(=O)N[C@@H](CC=C)C(=O)OC)cc3ccccc23)c1OC (some centres not stated),4
2,C=CCc1cc2ccccc2c(-c2c(OC)c(CC(NC(C)=O)C(=O)N[C@@H](CCCNC(=N)N)C(=O)N[C@@H](CC=C)C(=O)OC)cc3ccccc23)c1OC (some centres not stated),4
3,COC(=O)[C@@H]1C/C=C/Cc2cc3ccccc3c(c2OC)-c2c(OC)c(cc3ccccc23)CC(NC(C)=O)C(=O)N[C@H](CCCCNC(=O)OC(C)(C)C)C(=O)N1 (mixture of isomers),> 250
4,COC(=O)[C@@H]1C/C=C/Cc2cc3ccccc3c(c2OC)-c2c(OC)c(cc3ccccc23)CC(NC(C)=O)C(=O)N[C@H](CCCNC(=N)NS(=O)(=O)c2c(C)c(C)c3c(c2C)CCC(C)(C)O3)C(=O)N1 (mixture of isomers),31
5,COC(=O)[C@@H]1C/C=C/Cc2cc3ccccc3c(c2OC)-c2c(OC)c(cc3ccccc23)CC(NC(C)=O)C(=O)N[C@@H](CCCCNC(=O)OCC2c3ccccc3-c3ccccc32)C(=O)N1 (mixture of isomers),> 250
6,COC(=O)[C@@H]1C/C=C/Cc2cc3ccccc3c(c2OC)-c2c(OC)c(cc3ccccc23)CC(NC(C)=O)C(=O)N[C@@H](C)C(=O)N[C@@H](CCCCN)C(=O)N1.Cl (mixture of isomers),> 250
7,COC(=O)[C@@H]1C/C=C/Cc2cc3ccccc3c(c2OC)-c2c(OC)c(cc3ccccc23)CC(NC(C)=O)C(=O)N[C@H](CCCNC(=N)N)C(=O)N1.Cl (mixture of isomers; 22),62
